Experimental data published in ChEMBL document CHEMBL4312003, “Optimization of biaryloxazolidinone as promising antibacterial agents against antibiotic-susceptible and antibiotic-resistant gram-positive bacteria” (Eur J Med Chem, 2020).
Converted amounts (≈) assume the structure as drawn.

Tests used:
MAO-A = target: T1, MAO-A (Homo sapiens, UniProt P21397); experiment: Inhibition of recombinant human MAO-A (active motif 31502) at 30 uM using luciferin as substrate incubated for 15 mins followed by substrate addition and measured after 60 mins by luminescence based method relative to control; conditions: probe luciferin
T1 sequence (P21397 whole entry): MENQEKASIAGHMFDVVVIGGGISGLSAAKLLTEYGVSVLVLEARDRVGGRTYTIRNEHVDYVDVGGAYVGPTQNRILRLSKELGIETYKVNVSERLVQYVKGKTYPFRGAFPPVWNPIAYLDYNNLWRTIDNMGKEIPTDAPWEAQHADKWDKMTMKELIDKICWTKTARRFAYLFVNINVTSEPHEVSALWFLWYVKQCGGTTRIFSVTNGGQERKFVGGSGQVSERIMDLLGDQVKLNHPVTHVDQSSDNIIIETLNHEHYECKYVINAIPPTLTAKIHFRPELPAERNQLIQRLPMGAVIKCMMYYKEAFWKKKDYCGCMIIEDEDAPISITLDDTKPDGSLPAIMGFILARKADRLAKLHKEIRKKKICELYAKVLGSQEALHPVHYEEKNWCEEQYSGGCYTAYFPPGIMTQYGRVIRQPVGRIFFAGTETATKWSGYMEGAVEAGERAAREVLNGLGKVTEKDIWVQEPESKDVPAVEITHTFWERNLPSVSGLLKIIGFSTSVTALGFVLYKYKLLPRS
How it was run: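 Recombinant human MAO-A was measured with the MAO-Glo kit, modified. Compounds were in DMSO (1% DMSO final) and preincubated with enzyme 15 min at room temperature. Luciferin-derivative substrate was then added and the reaction run 60 min at room temperature. Luciferase detection reagent was added for 20 min and luminescence read. Buffer without enzyme served as the 100% inhibition control; DMSO alone as the no-inhibition control. Percent inhibition = (Max − signal)/(Max − Min)×100.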

Enterococcus faecium [1] = experiment: Antibacterial activity against vancomycin-resistant Enterococcus faecium assessed as complete reduction in bacterial cell growth by CLSI protocol based broth liquid microdilution method; format: functional
How it was run: (§1)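 Broth liquid microdilution per CLSI guidelines; isolates identified on an automated MicroScan system before testing. MIC taken as lowest concentration giving total inhibition of bacterial growth, reported in μg/mL. S. aureus ATCC29213 run as the control strain.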

Staphylococcus aureus [2] = experiment: Antibacterial activity against Staphylococcus aureus ATCC 29213 assessed as complete reduction in bacterial cell growth by CLSI protocol based broth liquid microdilution method; format: functional; how it was run: as §1
Staphylococcus aureus [3] = experiment: Antibacterial activity against methicillin-resistant Staphylococcus aureus assessed as complete reduction in bacterial cell growth by CLSI protocol based broth liquid microdilution method; format: functional; how it was run: as §1
Staphylococcus aureus [4] = experiment: Antibacterial activity against methicillin-sensitive Staphylococcus aureus assessed as complete reduction in bacterial cell growth by CLSI protocol based broth liquid microdilution method; format: functional; how it was run: as §1
Enterococcus faecalis [5] = experiment: Antibacterial activity against linezolid-resistant Enterococcus faecalis assessed as complete reduction in bacterial cell growth by CLSI protocol based broth liquid microdilution method; format: functional; how it was run: as §1
Enterococcus faecium [6] = experiment: Antibacterial activity against clinical isolates of vancomycin-resistant Enterococcus faecium assessed as complete reduction in bacterial cell growth by CLSI protocol based broth liquid microdilution method; format: functional; how it was run: as §1
HepG2 = experiment: Cytotoxicity against human HepG2 cells assessed as reduction in cell viability incubated for 48 hrs by MTT assay; format: cell-based; conditions: HepG2, 48 h
How it was run: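 HepG2 cells were grown in RPMI1640 with 10% FBS and plated at about 4×10^4 cells/well in MEM. After 24 h at 37 °C in 5% CO2, compounds were added at the indicated final concentrations for 48 h. MTT was added (0.5 mg/mL final) for 4 h at 37 °C and the formazan dissolved in DMSO. Absorbance was read at 492 nm (630 nm reference). Each compound was tested three times; IC50 given as mean ± SD.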

Enterococcus faecalis [7] = experiment: Antibacterial activity against clinical isolates of linezolid-resistant Enterococcus faecalis assessed as complete reduction in bacterial cell growth by CLSI protocol based broth liquid microdilution method; format: functional; how it was run: as §1
Staphylococcus aureus [8] = experiment: Antibacterial activity against clinical isolates of methicillin-sensitive Staphylococcus aureus assessed as reduction in bacterial cell growth by CLSI protocol based broth microdilution method; format: functional; how it was run: as §1
[9] = Stability in human liver microsomes assessed as half life at 1.5 uM preincubated for 5 mins with NADPH and measured after 45 mins by LC/MS analysis; format: ADME, Microsome; conditions: microsomes, 0.75 h, 1.5 µM
How it was run: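 Compound solution at 1.5 µM with 0.75 mg/mL microsomes (before NADPH addition) was preincubated 5 min at 37 °C. Reactions were started with NADPH (6 mM stock). Samples were quenched with acetonitrile containing internal standard at 0, 5, 15, 30 and 45 min, then centrifuged, and the supernatant was diluted with water for LC/MS. Runs were in duplicate. T1/2 = ln2/k from the log-linear slope, and CLint was derived from T1/2.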

CC(=O)NC[C@H]1CN(c2ccc(-c3ccc(/C=N/N4CCOCC4)c(F)c3)c(F)c2)C(=O)O1 showed an inhibition at 1 h, 30 µM (MAO-A) of 80%, an MIC (Enterococcus faecium [1]) of 0.25 µg/mL (≈ 0.545 µM) and an MIC (Staphylococcus aureus [2]) of 0.25 µg/mL (≈ 0.545 µM). For the same molecule, the MIC (Staphylococcus aureus [3]) was 0.25 µg/mL (≈ 0.545 µM), the MIC (Staphylococcus aureus [4]) was 0.25 µg/mL (≈ 0.545 µM) and the MIC (Enterococcus faecalis [5]) was 0.25 µg/mL (≈ 0.545 µM).
Work on CC(=O)NC[C@H]1CN(c2ccc(-c3ccc(/C=N/N4CCN(C)CC4)cn3)c(F)c2)C(=O)O1 yielded an MIC (Enterococcus faecium [1]) of 2 µg/mL (≈ 4.4 µM), an MIC (Staphylococcus aureus [2]) of 2 µg/mL (≈ 4.4 µM) and an MIC (Staphylococcus aureus [3]) of 1 µg/mL (≈ 2.2 µM). The MIC (Staphylococcus aureus [4]) was 2 µg/mL (≈ 4.4 µM) and the MIC (Enterococcus faecalis [5]) was 2 µg/mL (≈ 4.4 µM).
Work on CCC(=O)N1CCN(/N=C/c2ccc(-c3ccc(N4C[C@H](CNC(C)=O)OC4=O)cc3F)cn2)CC1 yielded an MIC (Enterococcus faecium [1]) of 0.5 µg/mL (≈ 1.01 µM), an MIC (Staphylococcus aureus [2]) of 1 µg/mL (≈ 2.01 µM) and an MIC (Staphylococcus aureus [3]) of 1 µg/mL (≈ 2.01 µM). It also gave an MIC (Staphylococcus aureus [4]) of 1 µg/mL (≈ 2.01 µM) and an MIC (Enterococcus faecalis [5]) of 1 µg/mL (≈ 2.01 µM).
CC(=O)NC[C@H]1CN(c2ccc(-c3ccc(/C=N/N4CCSCC4)c(C(F)(F)F)c3)c(F)c2)C(=O)O1 gave an MIC (Enterococcus faecium [1]) of 2 µg/mL (≈ 3.81 µM), an MIC (Staphylococcus aureus [2]) of 2 µg/mL (≈ 3.81 µM) and an MIC (Staphylococcus aureus [3]) of 2 µg/mL (≈ 3.81 µM). It also gave an MIC (Staphylococcus aureus [4]) of 2 µg/mL (≈ 3.81 µM) and an MIC (Enterococcus faecalis [5]) of 2 µg/mL (≈ 3.81 µM).
Molecule CC(=O)NC[C@H]1CN(c2ccc(-c3ccc(/C=N/N4CCN(C)CC4)c(C)c3)c(F)c2)C(=O)O1 has an MIC (Enterococcus faecium [1]) of 0.5 µg/mL (≈ 1.07 µM), an MIC (Staphylococcus aureus [2]) of 0.5 µg/mL (≈ 1.07 µM) and an MIC (Staphylococcus aureus [3]) of 0.5 µg/mL (≈ 1.07 µM). The MIC (Staphylococcus aureus [4]) was 0.5 µg/mL (≈ 1.07 µM) and the MIC (Enterococcus faecalis [5]) was 0.5 µg/mL (≈ 1.07 µM).
In the case of COC(=O)N1CCN(/N=C/c2ccc(-c3ccc(N4C[C@H](CNC(C)=O)OC4=O)cc3F)cn2)CC1, the MIC (Enterococcus faecium [1]) is reported as 0.5 µg/mL (≈ 1 µM), the MIC (Staphylococcus aureus [2]) is reported as 1 µg/mL (≈ 2.01 µM) and the MIC (Staphylococcus aureus [3]) is reported as 1 µg/mL (≈ 2.01 µM). It also gave an MIC (Staphylococcus aureus [4]) of 2 µg/mL (≈ 4.01 µM) and an MIC (Enterococcus faecalis [5]) of 1 µg/mL (≈ 2.01 µM).
For CC(=O)NC[C@H]1CN(c2ccc(N3CCOCC3)c(F)c2)C(=O)O1 [LINEZOLID], the MIC (Enterococcus faecium [6]) was 1 to 4 µg/mL (≈ 2.96 to 11.9 µM), the IC50 (HepG2) was greater than 25 µM and the MIC (Enterococcus faecium [1]) was 2 µg/mL (≈ 5.93 µM). For the same molecule, the MIC (Enterococcus faecalis [7]) was greater than 16 µg/mL, the MIC (Staphylococcus aureus [2]) was 1 µg/mL (≈ 2.96 µM) and the MIC (Staphylococcus aureus [8]) was 1 to 4 µg/mL (≈ 2.96 to 11.9 µM). The MIC (Staphylococcus aureus [3]) was 1 µg/mL (≈ 2.96 µM), the MIC (Staphylococcus aureus [4]) was 1 µg/mL (≈ 2.96 µM) and the MIC (Enterococcus faecalis [5]) was greater than 16 µg/mL. For the same molecule, the Stability [9] was “Stable”.
With CC(=O)NC[C@H]1CN(c2ccc(-c3ccc(/C=N/N4CCS(=O)(=O)CC4)cn3)c(F)c2)C(=O)O1 the MIC (Enterococcus faecium [1]) was 1 µg/mL (≈ 2.04 µM), the MIC (Staphylococcus aureus [2]) was 2 µg/mL (≈ 4.09 µM) and the MIC (Staphylococcus aureus [3]) was 1 µg/mL (≈ 2.04 µM). For the same molecule, the MIC (Staphylococcus aureus [4]) was 1 µg/mL (≈ 2.04 µM) and the MIC (Enterococcus faecalis [5]) was 1 µg/mL (≈ 2.04 µM).
For CC(=O)NC[C@H]1CN(c2ccc(-c3ccc(/C=N/N4CCNCC4)cn3)c(F)c2)C(=O)O1, the MIC (Enterococcus faecium [1]) was 2 µg/mL (≈ 4.54 µM), the MIC (Staphylococcus aureus [2]) was 2 µg/mL (≈ 4.54 µM) and the MIC (Staphylococcus aureus [3]) was 2 µg/mL (≈ 4.54 µM). It also gave an MIC (Staphylococcus aureus [4]) of 2 µg/mL (≈ 4.54 µM) and an MIC (Enterococcus faecalis [5]) of 2 µg/mL (≈ 4.54 µM).
In the case of CC(=O)NC[C@H]1CN(c2ccc(-c3ccc(/C=N/N4CCN(C)CC4)c(F)c3)c(F)c2)C(=O)O1, the MIC (Enterococcus faecium [1]) is reported as 1 µg/mL (≈ 2.12 µM), the MIC (Staphylococcus aureus [2]) is reported as 1 µg/mL (≈ 2.12 µM) and the MIC (Staphylococcus aureus [3]) is reported as 1 µg/mL (≈ 2.12 µM). The MIC (Staphylococcus aureus [4]) was 1 µg/mL (≈ 2.12 µM) and the MIC (Enterococcus faecalis [5]) was 1 µg/mL (≈ 2.12 µM).
CC(=O)NC[C@H]1CN(c2ccc(-c3ccc(/C=N/N4CCN(C)CC4)c(C(F)(F)F)c3)c(F)c2)C(=O)O1 gave an MIC (Enterococcus faecium [1]) of 2 µg/mL (≈ 3.83 µM), an MIC (Staphylococcus aureus [2]) of 2 µg/mL (≈ 3.83 µM) and an MIC (Staphylococcus aureus [3]) of 2 µg/mL (≈ 3.83 µM). The MIC (Staphylococcus aureus [4]) was 2 µg/mL (≈ 3.83 µM) and the MIC (Enterococcus faecalis [5]) was 2 µg/mL (≈ 3.83 µM).
For CC(=O)NC[C@H]1CN(c2ccc(-c3ccc(/C=N/N4CCNCC4)c(C)c3)c(F)c2)C(=O)O1, the MIC (Enterococcus faecium [1]) was 0.5 µg/mL (≈ 1.1 µM), the MIC (Staphylococcus aureus [2]) was 0.5 µg/mL (≈ 1.1 µM) and the MIC (Staphylococcus aureus [3]) was 0.5 µg/mL (≈ 1.1 µM). For the same molecule, the MIC (Staphylococcus aureus [4]) was 0.5 µg/mL (≈ 1.1 µM) and the MIC (Enterococcus faecalis [5]) was 0.5 µg/mL (≈ 1.1 µM).
Molecule CC(=O)NC[C@H]1CN(c2ccc(-c3ccc(/C=N/N4CC[S+]([O-])CC4)nc3)c(F)c2)C(=O)O1 has an MIC (Enterococcus faecium [1]) of 0.5 µg/mL (≈ 1.06 µM), an MIC (Staphylococcus aureus [2]) of 0.25 µg/mL (≈ 0.528 µM) and an MIC (Staphylococcus aureus [3]) of 0.25 µg/mL (≈ 0.528 µM). It also gave an MIC (Staphylococcus aureus [4]) of 0.5 µg/mL (≈ 1.06 µM) and an MIC (Enterococcus faecalis [5]) of 0.5 µg/mL (≈ 1.06 µM).
CC(=O)NC[C@H]1CN(c2ccc(-c3ccc(/C=N/N4CCSCC4)cn3)c(F)c2)C(=O)O1 gave an MIC (Enterococcus faecium [1]) of 2 µg/mL (≈ 4.37 µM), an MIC (Staphylococcus aureus [2]) of 1 µg/mL (≈ 2.19 µM) and an MIC (Staphylococcus aureus [3]) of 0.5 µg/mL (≈ 1.09 µM). The MIC (Staphylococcus aureus [4]) was 2 µg/mL (≈ 4.37 µM) and the MIC (Enterococcus faecalis [5]) was 2 µg/mL (≈ 4.37 µM).
